Reference: ChEMBL document CHEMBL5360579, “Exploring the anticancer activity and the mechanism of action of pyrrolomycins F obtained by microwave-assisted total synthesis” (Eur J Med Chem, 2023)
Activity calls are given as the source filed them. No cut-off for these calls is given here.

Key:
[1] = tested on: HCT-116; assay: Induction of cell death in human HCT-116 cells assessed as chromatin condensation at 0.5 uM incubated for 48 hrs by acridine orange and ethidium bromide staining based fluorescence microscopic analysis; assay type: functional
Summary of the method: (§1)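 HCT116 on coverslips (5×10^4 cells/well), 24 h attachment, then exposed 48 h to 0.5 µM. PBS-washed and stained a few minutes with a 1:1 mix of acridine orange (100 µg/mL) and ethidium bromide (100 µg/mL). Viewed at once by fluorescence microscopy at 640X, scoring green vs orange nuclei and punctate cytoplasmic staining.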

[2] = tested on: HCT-116; assay: Induction of morphological changes in human HCT-116 cells assessed as tunneling nanotubes formation at 0.5 uM incubated for 48 hrs by scanning electron microscopic analysis; assay type: functional, cell-based
Summary of the method: (§2)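 HCT116 on coverslips, treated 48 h at 0.5 µM. Coverslips rinsed in PBS pH 7.4, fixed in 4% glutaraldehyde for 30 min at 4 °C, then imaged by scanning electron microscopy at 5000X and 20000X.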

[3] = tested on: HCT-116; assay: Induction of apoptosis in human HCT-116 cells assessed as chromatin condensation at 0.5 uM incubated for 48 hrs by Hoechst 33342 staining based analysis; assay type: functional, cell-based
Summary of the method: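 HCT116 on coverslips at 5×10^4 cells/well, treated 48 h at 0.5 µM after 24 h attachment. PBS-washed, stained 10 min with Hoechst 33342 (final 1 µg/ml). Nuclei inspected at once by fluorescence microscopy at 640X for chromatin condensation and nuclear fragmentation.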

[4] = tested on: HCT-116; assay: Inhibition of epithelial mesenchymal transition in human HCT-116 cells assessed as effect on vimentin protein expression at 0.5 uM incubated for 48 hrs by Western blot analysis; assay type: functional, cell-based
[5] = tested on: HCT-116; assay: Induction of cell death in human HCT-116 cells assessed as effect on Bcl2 protein expression at 0.5 uM incubated for 48 hrs by Western blot analysis; assay type: functional, cell-based
[6] = tested on: MCF7; assay: Induction of morphological changes in human MCF7 cells assessed as appearance of flattened cells at 1 uM incubated for 48 hrs by inverted phase-contrast microscopic analysis; assay type: functional, cell-based
[7] = tested on: MCF7; assay: Induction of morphological changes in human MCF7 cells assessed as reduction in cell clumps at 1 uM incubated for 48 hrs by inverted phase-contrast microscopic analysis; assay type: functional, cell-based
[8] = tested on: HCT-116; assay: Induction of morphological changes in human HCT-116 cells assessed as reduction in cell clumps at 0.5 uM incubated for 48 hrs by inverted phase-contrast microscopic analysis; assay type: functional, cell-based
[9] = tested on: HCT-116; assay: Induction of morphological changes in human HCT-116 cells assessed as appearance of actin rich long elongations at 0.5 uM incubated for 48 hrs by rhodamine-phalloidin staining based fluorescence microscopic analysis; assay type: functional, cell-based
Summary of the method: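 HCT116 on coverslips, treated 48 h at 0.5 µM. Fixed in cold methanol 15 min, permeabilized 15 min in 0.1% Triton X-100/PBS. Stained with 0.165 µM rhodamine-phalloidin for 40 min in the dark at room temperature. Imaged at 640X.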

[10] = tested on: HCT-116; assay: Induction of cell death in human HCT-116 cells assessed as loss of membrane integrity at 0.5 uM incubated for 48 hrs by acridine orange and ethidium bromide staining based fluorescence microscopic analysis; assay type: functional; summary of the method: as §1
[11] = tested on: HCT-116; assay: Induction of cell death in human HCT-116 cells assessed as membrane blebbing at 0.5 uM incubated for 48 hrs by acridine orange and ethidium bromide staining based fluorescence microscopic analysis; assay type: functional; summary of the method: as §1
[12] = tested on: MCF7; assay: Induction of morphological changes in human MCF7 cells assessed as appearance of filamentous protrusions at 1 uM incubated for 48 hrs by inverted phase-contrast microscopic analysis; assay type: functional, cell-based
[13] = tested on: HCT-116; assay: Induction of cell death in human HCT-116 cells assessed as increase in orange fluorescence at 0.5 uM incubated for 48 hrs by acridine orange and ethidium bromide staining based fluorescence microscopic analysis; assay type: functional; summary of the method: as §1
[14] = tested on: HCT-116; assay: Induction of morphological changes in human HCT-116 cells assessed as increase in number of prominent vacuoles at 0.5 uM incubated for 48 hrs by inverted phase-contrast microscopic analysis; assay type: functional, cell-based
[15] = tested on: MCF7; assay: Induction of morphological changes in human MCF7 cells assessed as development of long elongations from filamentous protrusions resembling filopodia at 1 uM incubated for 48 hrs by inverted phase-contrast microscopic analysis; assay type: functional, cell-based
[16] = tested on: HCT-116; assay: Induction of morphological changes in human HCT-116 cells assessed as development of long elongations from filamentous protrusions resembling filopodia at 0.5 uM incubated for 48 hrs by inverted phase-contrast microscopic analysis; assay type: functional, cell-based
[17] = tested on: HCT-116; assay: Induction of morphological changes in human HCT-116 cells assessed as appearance of elongated fusiform-shaped cells at 0.5 uM incubated for 48 hrs by scanning electron microscopic analysis; assay type: functional, cell-based; summary of the method: as §2
[18] = tested on: HCT-116; assay: Induction of morphological changes in human HCT-116 cells assessed as neuronal sprouting at 0.5 uM incubated for 48 hrs by scanning electron microscopic analysis; assay type: functional, cell-based; summary of the method: as §2
[19] = tested on: HCT-116; assay: Cytotoxicity against human HCT-116 cells assessed as inhibition of cell proliferation incubated for 48 hrs by MTT assay; assay type: functional, cell-based; settings: HCT-116, 48 h
Summary of the method: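 Cells kept in DMEM with 10% heat-inactivated FBS, penicillin/streptomycin, 37 °C, 5% CO2. Plated at 5×10^3 cells/well and left 24 h, then exposed 48 h to 80, 20, 5, 1.25, 0.31 and 0.078 µM (diluted from 5 mM DMSO stocks). MTT added for 2 h at 37 °C, formazan dissolved in DMSO, A570 read. Blank subtracted, viability taken relative to untreated cells. IC50 from a sigmoidal fit of % inhibition vs log concentration. Three experiments, each in triplicate.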

[20] = tested on: HCT-116; assay: Induction of morphological changes in human HCT-116 cells assessed as massive vacuolization at 0.5 uM incubated for 48 hrs by scanning electron microscopic analysis; assay type: functional, cell-based; summary of the method: as §2
[21] = tested on: HCT-116; assay: Induction of intracellular ROS generation in human HCT-116 cells at IC50 measured after 48 hrs by DCFH-DA staining based fluorescence microscopic analysis; assay type: functional, cell-based
Summary of the method: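 HCT116 on coverslips at 5×10^4 cells/well, treated 48 h at the IC50 concentration. Loaded with 10 µM DCFH-DA for 30 min at 37 °C, then imaged by fluorescence microscopy at 640X.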

[22] = Selectivity index, ratio of IC50 for hTERT-RPE1 cells to IC50 for human MCF7 cells; assay type: toxicity; settings: hTERT-RPE1 cells versus MCF7 cells, read-out: Ratio IC50
Summary of the method: (§3)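 Ratio of the hTERT-RPE-1 MTT IC50 to the IC50 in HCT116 or MCF-7. Each IC50 comes from a 48 h MTT assay (0.078–80 µM, sigmoidal fit), three experiments in triplicate.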

[23] = tested on: HCT-116; assay: Cytotoxicity against human HCT-116 cells assessed as reduction in colony formation treated for 48 hrs and measured after 10 days post last treatment by crystal violet staining based analysis; assay type: functional, cell-based; settings: dose 0.1-5 µM, time 9.0 day, in the assay text read “7 days” for “10 days”
Summary of the method: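 HCT116 seeded at 5×10^4 cells/well. After 24 h, treated 48 h at 0.1–0.5 and 5 µM, then grown a further 7 days. Fixed and stained 30 min with 6.0% glutaraldehyde plus 0.5% crystal violet, then washed. Dye taken up in 5% acetic acid and read at 592 nm.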

[24] = Selectivity index, ratio of IC50 for hTERT-RPE1 cells to IC50 for human HCT-116 cells; assay type: toxicity; settings: hTERT-RPE1 cells versus HCT-116 cells, read-out: Ratio IC50; summary of the method: as §3
[25] = tested on: HCT-116; assay: Induction of autophagy in human HCT-116 cells assessed as effect on Atg-7 protein expression at 0.5 uM incubated for 48 hrs by Western blot analysis; assay type: functional, cell-based

| SMILES | Activity [1] | Activity [2] | Activity [3] | inhibition [4] | Activity [5] | Activity [6] | Activity [7] | Activity [8] | Activity [9] | Activity [10] | Activity [11] | Activity [12] | Activity [13] | Activity [14] | Activity [15] | Activity [16] | Activity [17] | Activity [18] | IC50 [19] [nM] | Activity [20] | also measured |
| --- | --- | --- | --- | --- | --- | --- | --- | --- | --- | --- | --- | --- | --- | --- | --- | --- | --- | --- | --- | --- | --- |
| O=C(c1cc(Br)cc(Br)c1O)c1[nH]c(Br)c(Br)c1Br | inactive | Active | inactive | inactive | Active | Active | Active | Active | Active | Active | Active | Active | Active | Active | Active | Active | Active | Active | 1300 | Active | Activity [21]: Active |
| O=C(c1cc(Br)ccc1O)c1[nH]c(Br)c(Br)c1Br | inactive | Active | inactive | inactive | Active | Active | Active | Active | Active | Active | Active | Active | Active | Active | Active | Active | Active | Active | 350 | Active | selectivity ratio [22]: ~100; Activity [23]: Dose-Dependent Effect; selectivity ratio [24]: ~100; Activity [25]: Active; Activity [21]: Active |
| O=C(c1cc(Br)ccc1O)c1[nH]c(Br)c(Cl)c1Br | inactive | Active | inactive | inactive | Active | Active | Active | Active | Active | Active | Active | Active | Active | Active | Active | Active | Active | Active | 490 | Active | selectivity ratio [22]: ~100; Activity [23]: Dose-Dependent Effect; selectivity ratio [24]: ~100; Activity [25]: Active; Activity [21]: Active |
| O=C(c1cc(Br)ccc1O)c1[nH]c(Cl)c(Cl)c1Br | inactive | Active | inactive | inactive | Active | Active | Active | Active | Active | Active | Active | Active | Active | Active | Active | Active | Active | Active | 880 | Active | selectivity ratio [22]: ~100; Activity [23]: Dose-Dependent Effect; selectivity ratio [24]: ~100; Activity [25]: Active; Activity [21]: Active |
| O=C(c1cc(Br)ccc1O)c1[nH]c(Cl)c(Br)c1Br | inactive | Active | inactive | inactive | Active | Active | Active | Active | Active | Active | Active | Active | Active | Active | Active | Active | Active | Active | 410 | Active | selectivity ratio [22]: ~100; Activity [23]: Dose-Dependent Effect; selectivity ratio [24]: ~100; Activity [25]: Active; Activity [21]: Active |
